According to ChEMBL document CHEMBL1132283, “Further studies on the Dmt-Tic pharmacophore: hydrophobic substituents at the C-terminus endow delta antagonists to manifest mu agonism or mu antagonism” (J Med Chem, 1999):
Where a SMILES comes first, the peptide text is derived from it. [ ]: non-standard residue; d: D form. The star is where a group is joined. Dmt = Cc1cc(O)cc(C)c1C[C@H](N)C(=O)O; Tic = O=C(O)[C@@H]1Cc2ccccc2CN1; NHtBu = CC(C)(C)N*; NHNH2 = NN*

How the values were obtained:
Cavia porcellus [1] = species on record: Cavia porcellus; test: Antagonistic functional bioactivity against […]-receptor from guinea pig ileum(GPI).; conditions: for Kb: read-out: pA2 (converted)
Mus musculus [2] = species on record: Mus musculus; test: Antagonistic functional bioactivity against delta-receptor from mouse vas deferens(MVD).; conditions: for Kb: read-out: pA2 (converted)
[3] = target: T1, Opioid receptors; mu & delta (Rattus norvegicus) (UniProt P33533+P33535); test: Agonist activity ratio (Ki of mu receptors compared to Ki of delta receptors).; type: functional
T1 sequence (P33533 whole entry, looked up): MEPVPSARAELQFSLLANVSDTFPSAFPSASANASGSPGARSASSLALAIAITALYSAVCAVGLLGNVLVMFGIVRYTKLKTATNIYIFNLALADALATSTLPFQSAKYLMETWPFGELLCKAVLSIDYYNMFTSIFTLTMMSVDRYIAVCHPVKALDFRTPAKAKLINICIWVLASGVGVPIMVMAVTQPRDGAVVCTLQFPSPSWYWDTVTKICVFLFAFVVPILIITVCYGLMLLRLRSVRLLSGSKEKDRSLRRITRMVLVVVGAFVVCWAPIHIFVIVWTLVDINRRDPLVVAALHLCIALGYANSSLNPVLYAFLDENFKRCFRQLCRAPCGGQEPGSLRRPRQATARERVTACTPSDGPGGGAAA
T1 sequence (P33535 whole entry, looked up): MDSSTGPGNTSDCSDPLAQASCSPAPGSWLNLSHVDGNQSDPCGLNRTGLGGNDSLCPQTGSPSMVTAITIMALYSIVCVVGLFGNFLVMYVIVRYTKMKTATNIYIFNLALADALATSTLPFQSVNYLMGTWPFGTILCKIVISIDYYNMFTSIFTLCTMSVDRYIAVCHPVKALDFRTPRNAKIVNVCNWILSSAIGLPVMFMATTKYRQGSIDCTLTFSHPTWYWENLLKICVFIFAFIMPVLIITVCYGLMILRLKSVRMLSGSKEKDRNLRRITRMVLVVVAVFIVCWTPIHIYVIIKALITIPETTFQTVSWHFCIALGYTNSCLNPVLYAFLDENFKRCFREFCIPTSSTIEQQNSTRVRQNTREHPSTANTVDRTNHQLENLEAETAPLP

[4] = target: T1, Opioid receptors; mu & delta (Rattus norvegicus); test: Antagonistic activity ratio (Ki of mu receptors compared to Ki of delta receptors).; type: functional
[5] = target: T2, Delta-type opioid receptor (Rattus norvegicus, UniProt P33533); test: Binding affinity at Opioid receptor delta 1 from rat brain synaptosomal preparations by [3H]N,N-(Me)2-Dmt-Tic-OH displacement.
T2 sequence (P33533 whole entry): as the sequence (P33533 whole entry, looked up) above
How it was run: (§1)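 Nonspecific binding was set with 2 μM unlabeled peptide, followed by GF/C filtration. Duplicates at 5–9 doses, ≥3 preparations; Ki by Cheng–Prusoff, mean ± SEM.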

[6] = target: T2, Delta-type opioid receptor; test: Binding affinity at Opioid receptor delta 1 from rat brain synaptosomal preparations by H-Dmt-Tic-OH displacement.
Mu-type opioid receptor = Mu-type opioid receptor (Rattus norvegicus, UniProt P33535); test: Binding affinity at Opioid receptor mu 1 from rat brain synaptosomal preparations by [3H]DAGO displacement.; how it was run: as §1
Sequence of Mu-type opioid receptor (P33535 whole entry): as the sequence (P33535 whole entry, looked up) above

Cavia porcellus [7] = species on record: Cavia porcellus; test: Antagonistic functional bioactivity against […]-receptor from guinea pig ileum(GPI)
Mus musculus [8] = species on record: Mus musculus; test: Antagonistic functional bioactivity against delta-receptor from mouse vas deferens(MVD); conditions: for Kb: read-out: pA2 (converted)

Compound | EC50 (Cavia porcellus [1]) [nM] | Kb (Cavia porcellus [1]) [nM] | Ke (Mus musculus [2]) [nM] | Kb (Mus musculus [2]) [nM] | Ratio [3] | Ratio [4] | Ki [5] [nM] | Ki [6] [nM] | Ki (Mu-type opioid receptor) [nM] | EC50 (Mus musculus [2]) [nM] | EC50 (Cavia porcellus [7]) [nM] | Ke (Mus musculus [8]) [nM] | Kb (Mus musculus [8]) [nM] | Ke (Cavia porcellus [1]) [nM]
Cc1cc(O)cc(C)c1C[C@H](N)C(=O)N1Cc2ccccc2C[C@H]1C(=O)N[C@@H](C)C(=O)NC(C)(C)C (H-[Dmt]-[Tic]-Ala-NHtBu) | > 10000 | 174 | 0.69 | 0.692 | 61 | 48 |  |  |  |  |  |  |  | 
COC(=O)[C@H](C)NC(=O)[C@@H]1Cc2ccccc2CN1C(=O)[C@@H](N)Cc1c(C)cc(O)cc1C (H-[Dmt]-[Tic]-Ala-OMe) |  |  |  |  | 48 | 83 |  |  |  |  |  |  |  | 
Cc1cc(O)cc(C)c1C[C@H](N)C(=O)N1Cc2ccccc2C[C@@H]1C(=O)NC12C[C@H]3C[C@@H](C1)C[C@@H](C2)C3 | 1680 |  | >10000 |  | 0.01 | 0.004 | 24.5 | 70.3 | 0.26 |  |  |  |  | 
Cc1cc(O)cc(C)c1CC(CN)C(=O)N1Cc2ccccc2C[C@H]1C(=O)O (stereo not given in full) |  |  |  |  | 155 | 4 |  |  |  |  |  |  |  | 
Cc1cc(O)cc(C)c1C[C@@H](C(=O)N1Cc2ccccc2C[C@H]1C(=O)O)N1CCCC1 | > 10000 |  | 121 | 126 | 502 | 573 |  |  |  |  |  |  |  | 
Cc1cc(O)cc(C)c1C[C@@H](C(=O)N1Cc2ccccc2C[C@@H]1C(=O)NC12C[C@H]3C[C@@H](C1)C[C@@H](C2)C3)N(C)C | 4480 |  | 128 | 123 | 0.36 | 0.42 | 140 | 120 | 50.5 |  |  |  |  | 
Cc1cc(O)cc(C)c1C[C@H](N)C(=O)N1Cc2ccccc2C[C@H]1C(=O)NC12C[C@H]3C[C@@H](C1)C[C@@H](C2)C3 | 36 |  | >10000 |  | 3 | 0.8 | 0.26 | 1.01 | 0.76 | 870 |  |  |  | 
CNC(=O)[C@H](C)NC(=O)[C@@H]1Cc2ccccc2CN1C(=O)[C@@H](N)Cc1c(C)cc(O)cc1C (H-[Dmt]-[Tic]-Ala-NHMe) | 290 |  |  |  | 100 | 47 |  |  |  | 1290 |  |  |  | 
COC(=O)[C@@H]1Cc2ccccc2CN1C(=O)[C@@H](N)Cc1c(C)cc(O)cc1C (H-[Dmt]-[Tic]-OMe) |  |  |  |  | 44 | 0.8 |  |  |  |  |  |  |  | 
Cc1cc(O)cc(C)c1C[C@H](N)C(=O)N1Cc2ccccc2C[C@H]1C(=O)Nc1nn[nH]n1 |  |  |  |  | 53 | 4 |  |  |  |  | 8200 | 36.3 | 36.3 | 
CNC(=O)[C@@H]1Cc2ccccc2CN1C(=O)[C@@H](N)Cc1c(C)cc(O)cc1C (H-[Dmt]-[Tic]-NHMe) | > 10000 | 1150 | >10000 |  |  |  |  |  |  | 21200 |  |  |  | 1.15
CNC(=O)[C@@H]1Cc2ccccc2CN1C(=O)[C@H](Cc1c(C)cc(O)cc1C)N(C)C | > 10000 | 389 | 0.41 | 0.407 | 669 | 1270 |  |  |  |  |  |  |  | 0.39
Cc1cc(O)cc(C)c1C[C@@H](C(=O)N1Cc2ccccc2C[C@H]1C(=O)NC12C[C@H]3C[C@@H](C1)C[C@@H](C2)C3)N(C)C | 16 |  | 0.87 | 0.871 | 7 | 9 | 0.16 | 0.12 | 1.12 |  |  |  |  | 
Cc1cc(O)cc(C)c1C[C@@H](C(=O)N1Cc2ccccc2C[C@H]1C(=O)O)N1CCCCC1 | > 10000 |  | 49 | 49 | 1730 | 2760 |  |  |  |  |  |  |  | 
Cc1cc(O)cc(C)c1C[C@H](N)C(=O)N1Cc2ccccc2C[C@H]1C(=O)N[C@@H](C)C(=O)NC12C[C@H]3C[C@@H](C1)C[C@@H](C2)C3 | 1000 |  | 0.51 | 0.513 |  |  | 0.073 | 0.04 | 2.52 |  |  |  |  | 
Cc1cc(O)cc(C)c1C[C@H](N)C(=O)N1Cc2ccccc2C[C@H]1C(=O)NN (H-[Dmt]-[Tic]-NHNH2) |  |  |  |  | 86 | 2 |  |  |  |  |  |  |  | 
Cc1cc(O)cc(C)c1C[C@H](N)C(=O)N1Cc2ccccc2C[C@H]1C(=O)NC(C)(C)C (H-[Dmt]-[Tic]-NHtBu) | 1040 |  | 1.74 | 5.75 | 14 | 6 |  |  |  |  |  |  |  | 
Cc1cc(O)cc(C)c1C[C@@H](C(=O)N1Cc2ccccc2C[C@H]1C(=O)NC(C)(C)C)N(C)C | > 10000 | 302 | 14.1 | 14.1 |  |  |  |  |  |  |  |  |  | 0.3
Cc1cc(O)cc(C)c1C[C@H](N)C(=O)N1Cc2ccccc2C[C@H]1CC(=O)O | > 10000 |  | 1.41 | 1.58 |  |  |  |  |  |  |  |  |  | 
Cc1cc(O)cc(C)c1C[C@@H](C(=O)N1Cc2ccccc2C[C@H]1C(=O)O)n1cccc1 |  |  |  |  | 338 | 562 |  |  |  |  | > 10000 | 408 | 407 | 
